# Data: ChEMBL document CHEMBL5058577, “EUbOPEN Chemogenomics Library 2 (Multiplex)” (2022)
# Tested on: HEK-293T
# Assay: Multiplex assay against HEK293T
# Type: toxicity, cell-based
# Conditions: human
# Summary of the method: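 Values for tubulin, mitochondrial-mass and membrane-permeability phenotypes are per cents of cells with healthy nuclei. These cells were identified by CellPathfinder machine-learning gating of live cells that had been stained at seeding with Hoechst33342, BioTracker Green Microtubule Cytoskeleton Dye, MitoTracker Red and Annexin V Alexa Fluor 680 and imaged on a CQ1 microscope at 37°C and 5% CO2 after compound addition. The gating first set Hoechst high-intensity objects apart from normal cells, then split normal cells into healthy, pyknosed or fragmented nuclei, and pyknosed cells into mitotic or apoptotic.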
# [1] = 12 h, 1 µM, compound concentration 1 uM, replicate 1
# [2] = 12 h, 1 µM, compound concentration 1 uM, replicate 2
# [3] = 12 h, 10 µM, compound concentration 10 uM, replicate 1
# [4] = 12 h, 10 µM, compound concentration 10 uM, replicate 2
# [5] = 24 h, 1 µM, compound concentration 1 uM, replicate 1
# [6] = 24 h, 1 µM, compound concentration 1 uM, replicate 2
# [7] = 24 h, 10 µM, compound concentration 10 uM, replicate 1
# [8] = 24 h, 10 µM, compound concentration 10 uM, replicate 2
# [9] = 48 h, 1 µM, compound concentration 1 uM, replicate 1
# [10] = 48 h, 1 µM, compound concentration 1 uM, replicate 2
# [11] = 48 h, 10 µM, compound concentration 10 uM, replicate 1
# [12] = 48 h, 10 µM, compound concentration 10 uM, replicate 2
compound,measurement,setting,value
Cc1onc(-c2ccccc2Cl)c1C(=O)N(C)c1ccc(Cl)cc1,Population Apoptotic (%),[1],35%
same,Population Fragmented Nuclei (%),[1],8%
same,Population Healthy Nuclei (%),[1],79%
same,Population Hoechst High Intensity Objects (%),[1],9%
same,Population Membrane Permeable-Phenotype (%),[1],0%
same,Population Mitochondria Different-Phenotype (%),[1],41%
same,Population Mitotic Cells (%),[1],64%
same,Population Normal (%),[1],90%
same,Population Pyknosed Nuclei (%),[1],12%
same,Population Tubulin-Different-Phenotype (%),[1],25%
same,Total Cell Count,[1],375
same,Population Apoptotic (%),[2],37%
same,Population Fragmented Nuclei (%),[2],3%
same,Population Healthy Nuclei (%),[2],84%
same,Population Hoechst High Intensity Objects (%),[2],6%
same,Population Mitochondria Different-Phenotype (%),[2],59%
same,Population Mitotic Cells (%),[2],62%
same,Population Normal (%),[2],93%
same,Total Cell Count,[2],320
same,Population Apoptotic (%),[3],38%
same,Population Fragmented Nuclei (%),[3],7%
same,Population Healthy Nuclei (%),[3],79%
same,Population Hoechst High Intensity Objects (%),[3],12%
same,Population Membrane Permeable-Phenotype (%),[3],0%
same,Population Mitochondria Different-Phenotype (%),[3],49%
same,Population Mitotic Cells (%),[3],61%
same,Population Normal (%),[3],87%
same,Population Pyknosed Nuclei (%),[3],13%
same,Population Tubulin-Different-Phenotype (%),[3],43%
same,Total Cell Count,[3],357
same,Population Apoptotic (%),[4],45%
same,Population Fragmented Nuclei (%),[4],4%
same,Population Healthy Nuclei (%),[4],80%
same,Population Hoechst High Intensity Objects (%),[4],6%
same,Population Mitochondria Different-Phenotype (%),[4],65%
same,Population Mitotic Cells (%),[4],54%
same,Population Normal (%),[4],93%
same,Population Pyknosed Nuclei (%),[4],14%
same,Population Tubulin-Different-Phenotype (%),[4],35%
same,Total Cell Count,[4],330
same,Population Apoptotic (%),[5],23%
same,Population Fragmented Nuclei (%),[5],9%
same,Population Healthy Nuclei (%),[5],81%
same,Population Hoechst High Intensity Objects (%),[5],5%
same,Population Membrane Permeable-Phenotype (%),[5],1%
same,Population Mitochondria Different-Phenotype (%),[5],21%
same,Population Mitotic Cells (%),[5],76%
same,Population Normal (%),[5],94%
same,Population Pyknosed Nuclei (%),[5],9%
same,Population Tubulin-Different-Phenotype (%),[5],14%
same,Total Cell Count,[5],523
same,Population Apoptotic (%),[6],42%
same,Population Fragmented Nuclei (%),[6],5%
same,Population Hoechst High Intensity Objects (%),[6],3%
same,Population Mitochondria Different-Phenotype (%),[6],44%
same,Population Mitotic Cells (%),[6],57%
same,Population Normal (%),[6],96%
same,Population Pyknosed Nuclei (%),[6],12%
same,Population Tubulin-Different-Phenotype (%),[6],18%
same,Total Cell Count,[6],383
same,Population Apoptotic (%),[7],45%
same,Population Fragmented Nuclei (%),[7],8%
same,Population Healthy Nuclei (%),[7],79%
same,Population Hoechst High Intensity Objects (%),[7],5%
same,Population Membrane Permeable-Phenotype (%),[7],1%
same,Population Mitochondria Different-Phenotype (%),[7],32%
same,Population Mitotic Cells (%),[7],54%
same,Population Normal (%),[7],94%
same,Population Pyknosed Nuclei (%),[7],12%
same,Population Tubulin-Different-Phenotype (%),[7],20%
same,Total Cell Count,[7],478
same,Population Apoptotic (%),[8],29%
same,Population Fragmented Nuclei (%),[8],7%
same,Population Healthy Nuclei (%),[8],82%
same,Population Hoechst High Intensity Objects (%),[8],3%
same,Population Membrane Permeable-Phenotype (%),[8],0%
same,Population Mitochondria Different-Phenotype (%),[8],47%
same,Population Mitotic Cells (%),[8],70%
same,Population Normal (%),[8],96%
same,Population Pyknosed Nuclei (%),[8],9%
same,Total Cell Count,[8],413
same,Population Apoptotic (%),[9],21%
same,Population Fragmented Nuclei (%),[9],14%
same,Population Healthy Nuclei (%),[9],79%
same,Population Hoechst High Intensity Objects (%),[9],2%
same,Population Membrane Permeable-Phenotype (%),[9],0%
same,Population Mitochondria Different-Phenotype (%),[9],11%
same,Population Mitotic Cells (%),[9],78%
same,Population Normal (%),[9],97%
same,Population Pyknosed Nuclei (%),[9],6%
same,Population Tubulin-Different-Phenotype (%),[9],9%
same,Total Cell Count,[9],932
same,Population Apoptotic (%),[10],31%
same,Population Fragmented Nuclei (%),[10],11%
same,Population Healthy Nuclei (%),[10],82%
same,Population Membrane Permeable-Phenotype (%),[10],1%
same,Population Mitochondria Different-Phenotype (%),[10],23%
same,Population Mitotic Cells (%),[10],68%
same,Population Pyknosed Nuclei (%),[10],5%
same,Population Tubulin-Different-Phenotype (%),[10],12%
same,Total Cell Count,[10],620
same,Population Apoptotic (%),[11],33%
same,Population Fragmented Nuclei (%),[11],14%
same,Population Healthy Nuclei (%),[11],76%
same,Population Hoechst High Intensity Objects (%),[11],3%
same,Population Membrane Permeable-Phenotype (%),[11],1%
same,Population Mitochondria Different-Phenotype (%),[11],16%
same,Population Mitotic Cells (%),[11],66%
same,Population Normal (%),[11],96%
same,Population Pyknosed Nuclei (%),[11],8%
same,Population Tubulin-Different-Phenotype (%),[11],15%
same,Total Cell Count,[11],755
same,Population Apoptotic (%),[12],20%
same,Population Fragmented Nuclei (%),[12],12%
same,Population Healthy Nuclei (%),[12],81%
same,Population Membrane Permeable-Phenotype (%),[12],0%
same,Population Mitochondria Different-Phenotype (%),[12],25%
same,Population Mitotic Cells (%),[12],79%
same,Population Pyknosed Nuclei (%),[12],6%
same,Population Tubulin-Different-Phenotype (%),[12],16%
same,Total Cell Count,[12],652
